This note sets out measurements from ChEMBL document CHEMBL1949596, “Chromophenazines from the terrestrial Streptomyces sp. Ank 315” (2012).

The source made the active and inactive calls. The calls are words filed in the database; no cut-off is given here.

The subject of one test is Rhizomucor miehei. The test is described as follows: Antimicrobial activity against Mucor miehei by agar diffusion method. It counts as functional. Put shortly:
(§1)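 Pure compounds applied to paper disks at 40 μg/disk and tested by agar diffusion against Bacillus subtilis, Escherichia coli, Staphylococcus aureus and the fungus Mucor miehei (Tü284). Activity was read from the agar plates.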

For a further test, the system named is Bacillus subtilis. In words: Antimicrobial activity against Bacillus subtilis by agar diffusion method. It counts as functional. Put shortly:
as §1

The test system of a further test is Escherichia coli. In words: Antimicrobial activity against Escherichia coli by agar diffusion method. It counts as functional. In outline: as §1
A general note: In agar diffusion tests the substance spreads into inoculated agar from a disc or well.

A further test concerns Staphylococcus aureus. In words: Antimicrobial activity against Staphylococcus aureus by agar diffusion method. The class given is functional, organism-based. In outline: as §1

Consider `CC(C)=CCN1c2ccccc2Nc2c(C(=O)O)cc(C(=O)c3ccccc3)cc21` [CHROMOPHENAZINE D], for which the “inhibition zone (IZ)” value in the test on Rhizomucor miehei, in the test on Bacillus subtilis and with Escherichia coli was 10 mm each time.
As to `CC(C)=CCn1c2cc(=O)ccc-2nc2c(C(N)=O)cccc21`, the outcome in the test with Staphylococcus aureus, in the test with Rhizomucor miehei, in the test on Bacillus subtilis and with Escherichia coli was inactive.
On to `CC(C)=CCc1cc(=O)cc2n(C)c3cccc(C(=O)O)c3nc1-2`, for which the result in the test on Staphylococcus aureus, with Rhizomucor miehei, with Bacillus subtilis and with Escherichia coli was inactive.
In the case of `CC(C)=CCN1c2cc(C(=O)c3ccccc3)ccc2Nc2c(C(N)=O)cc(C(=O)c3ccccc3)cc21`, the result with Staphylococcus aureus, in the test with Rhizomucor miehei, in the test with Bacillus subtilis and in the test on Escherichia coli was inactive.
Take `CC(C)=CCn1c2cc(=O)c3cc(C)ccc3c-2nc2c(C(=O)O)cccc21`: the outcome in the test on Staphylococcus aureus, in the test with Rhizomucor miehei, with Bacillus subtilis and in the test on Escherichia coli was inactive.
As to `CC(C)=CCn1c2cc(=O)c3cc(C)ccc3c-2nc2ccccc21`, the result in the test with Staphylococcus aureus, in the test with Rhizomucor miehei, in the test with Bacillus subtilis and in the test on Escherichia coli was inactive.
